Assay results from ChEMBL document CHEMBL1135739, “Radiolabeled amino acids for tumor imaging with PET: radiosynthesis and biological evaluation of 2-amino-3-[18F]fluoro-2-methylpropanoic acid and 3-[18F]fluoro-2-methyl-2-(methylamino)propanoic acid” (J Med Chem, 2002).
Several values for one entry are separate records, joined by “and”; a condition that tells them apart may be missing. Equal entries are not always repeated.

Tests used:
[1] = species on record: Rattus norvegicus; test: Radioactivity distribution in kidney of normal fischer rat after injection of [18F]-fluoro-2-methyl-2-(methylamino)propanoic acid after 60 min.; assay type: ADME, organism-based; conditions: in vivo, 1 h
Procedure, shortened: (§1)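 Normal male Fischer 344 rats (200–250 g), anesthetized with i.m. ketamine:xylazine (1:1), got ~85 μCi of tracer in 0.3 mL sterile water i.v. via tail-vein catheter. Groups of four were killed at 5, 30, 60 or 120 min. Tissues were weighed and gamma-counted against dose standards, and counts were decay-corrected to %ID/g. Results are mean ± standard error (n = 4), compared by one-way ANOVA.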

[2] = species on record: Rattus norvegicus; test: Radioactivity distribution in muscle of normal fischer rat after injection of [18F]-fluoro-2-methyl-2-(methylamino)propanoic acid after 120 min.; assay type: ADME, organism-based, Muscle tissue; conditions: in vivo, 2 h
Procedure, shortened: (§2)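 Male Fischer 344 rats (200–250 g), fed ad libitum, anesthetized with intramuscular ketamine:xylazine (1:1, 0.1 mL/100 g). About 85 μCi tracer in 0.3 mL sterile water was given by tail-vein catheter. Groups of four were killed at 5, 30, 60 or 120 min. Tissues were weighed and gamma-counted against dose standards, decay-corrected, and expressed as %ID/g (mean ± standard error).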

[3] = species on record: Rattus norvegicus; test: Radioactivity distribution in blood of normal fischer rat after injection of [18F]-fluoro-2-methyl-2-(methylamino)propanoic acid after 120 min.; assay type: ADME, organism-based; conditions: in vivo, 2 h; procedure, shortened: as §1
[4] = species on record: Rattus norvegicus; test: Radioactivity distribution in liver of normal fischer rat after injection of [18F]-fluoro-2-methyl-2-(methylamino)propanoic acid after 5 min.; assay type: ADME, organism-based; conditions: in vivo; procedure, shortened: as §2
[5] = species on record: Rattus norvegicus; test: Radioactivity distribution in testis of normal fischer rat after injection of [18F]-fluoro-2-methyl-2-(methylamino)propanoic acid after 60 min.; assay type: ADME, organism-based; conditions: in vivo, 1 h
Procedure, shortened: (§3)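 Male Fischer 344 rats (200–250 g), fed ad libitum, under intramuscular ketamine:xylazine anesthesia, got ~85 μCi radiotracer in 0.3 mL sterile water by tail-vein catheter. Groups of four were killed at 5, 30, 60 or 120 min. Dissected tissues were weighed and gamma-counted with dose standards. Counts were decay-corrected and given as %ID/g, mean ± standard error. Tissues were compared by one-way ANOVA.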

[6] = species on record: Rattus norvegicus; test: Radioactivity distribution in muscle of normal fischer rat after injection of [18F]-fluoro-2-methyl-2-(methylamino)propanoic acid after 60 min.; assay type: ADME, organism-based, Muscle tissue; conditions: in vivo, 1 h; procedure, shortened: as §2
[7] = species on record: Rattus norvegicus; test: Radioactivity distribution in spleen of normal fischer rat after injection of [18F]-fluoro-2-methyl-2-(methylamino)propanoic acid after 30 min.; assay type: ADME, organism-based; conditions: in vivo, 0.5 h; procedure, shortened: as §3
[8] = species on record: Rattus norvegicus; test: Radioactivity distribution in bone of normal fischer rat after injection of [18F]-fluoro-2-methyl-2-(methylamino)propanoic acid after 60 min.; assay type: ADME, organism-based, Bone element; conditions: in vivo, 1 h; procedure, shortened: as §1
[9] = species on record: Rattus norvegicus; test: Radioactivity distribution in tumor of tumor-bearing fischer rat after injection of [18F]-fluoro-2-methyl-2-(methylamino)propanoic acid after 120 min.; conditions: in vivo, 2 h
[10] = species on record: Rattus norvegicus; test: Radioactivity distribution in heart of normal fischer rat after injection of [18F]-fluoro-2-methyl-2-(methylamino)propanoic acid after 30 min.; assay type: ADME, organism-based; conditions: in vivo, 0.5 h; procedure, shortened: as §1
[11] = species on record: Rattus norvegicus; test: Radioactivity distribution in pancreas of normal fischer rat after injection of [18F]-fluoro-2-methyl-2-(methylamino)propanoic acid after 30 min.; assay type: ADME, organism-based; conditions: in vivo, 0.5 h; procedure, shortened: as §2
[12] = species on record: Rattus norvegicus; test: Radioactivity distribution in spleen of normal fischer rat after injection of [18F]-fluoro-2-methyl-2-(methylamino)propanoic acid after 60 min.; assay type: ADME, organism-based; conditions: in vivo, 1 h; procedure, shortened: as §3
[13] = species on record: Rattus norvegicus; test: Radioactivity distribution in blood of normal fischer rat after injection of [18F]-fluoro-2-methyl-2-(methylamino)propanoic acid after 60 min.; assay type: ADME, organism-based; conditions: in vivo, 1 h; procedure, shortened: as §1
[14] = species on record: Rattus norvegicus; test: Radioactivity distribution in blood of normal fischer rat after injection of [18F]-fluoro-2-methyl-2-(methylamino)propanoic acid after 30 min.; assay type: ADME, organism-based; conditions: in vivo, 0.5 h; procedure, shortened: as §1
[15] = species on record: Rattus norvegicus; test: Radioactivity distribution in pancreas of normal fischer rat after injection of [18F]-fluoro-2-methyl-2-(methylamino)propanoic acid after 120 min.; assay type: ADME, organism-based; conditions: in vivo, 2 h; procedure, shortened: as §2
[16] = species on record: Rattus norvegicus; test: Radioactivity distribution in heart of normal fischer rat after injection of [18F]-fluoro-2-methyl-2-(methylamino)propanoic acid after 120 min.; assay type: ADME, organism-based; conditions: in vivo, 2 h; procedure, shortened: as §1
[17] = species on record: Rattus norvegicus; test: Radioactivity distribution in brain of normal fischer rat after injection of [18F]-fluoro-2-methyl-2-(methylamino)propanoic acid after 30 min.; assay type: ADME, organism-based; conditions: in vivo, 0.5 h; procedure, shortened: as §1
[18] = species on record: Rattus norvegicus; test: Radioactivity distribution in liver of normal fischer rat after injection of [18F]-fluoro-2-methyl-2-(methylamino)propanoic acid after 60 min.; assay type: ADME, organism-based; conditions: in vivo, 1 h; procedure, shortened: as §2
[19] = species on record: Rattus norvegicus; test: Radioactivity distribution in lung of normal fischer rat after injection of [18F]-fluoro-2-methyl-2-(methylamino)propanoic acid after 60 min.; assay type: ADME, organism-based; conditions: in vivo, 1 h; procedure, shortened: as §2
[20] = species on record: Rattus norvegicus; test: Radioactivity distribution in blood of normal fischer rat after injection of [18F]-fluoro-2-methyl-2-(methylamino)propanoic acid after 5 min.; assay type: ADME, organism-based; conditions: in vivo; procedure, shortened: as §1
[21] = species on record: Rattus norvegicus; test: Radioactivity distribution in muscle of normal fischer rat after injection of [18F]-fluoro-2-methyl-2-(methylamino)propanoic acid after 5 min.; assay type: ADME, organism-based, Muscle tissue; conditions: in vivo; procedure, shortened: as §2
[22] = species on record: Rattus norvegicus; test: Radioactivity distribution in bone of normal fischer rat after injection of [18F]-fluoro-2-methyl-2-(methylamino)propanoic acid after 5 min.; assay type: ADME, organism-based, Bone element; conditions: in vivo; procedure, shortened: as §1
[23] = species on record: Rattus norvegicus; test: Radioactivity distribution in heart of normal fischer rat after injection of [18F]-fluoro-2-methyl-2-(methylamino)propanoic acid after 5 min.; assay type: ADME, organism-based; conditions: in vivo; procedure, shortened: as §1
[24] = species on record: Rattus norvegicus; test: Radioactivity distribution in lung of normal fischer rat after injection of [18F]-fluoro-2-methyl-2-(methylamino)propanoic acid after 5 min.; assay type: ADME, organism-based; conditions: in vivo; procedure, shortened: as §2

**Q.** How did the ID/g [1] turn out when `CNC(C)(C[18F])C(=O)O.Cl` (centres undefined) was run?
**A.** 2.73% and 2.79%

**Q.** What about the ID/g [2] of the same molecule?
**A.** 0.13% and 0.16%

**Q.** What about the ID/g [3] of the same molecule?
**A.** 0.1%

**Q.** What about the ID/g [4] of the same molecule?
**A.** 0.79% and 0.94%

**Q.** What about the ID/g [5] of the same molecule?
**A.** 0.08%

**Q.** What about the ID/g [6] of the same molecule?
**A.** 0.15% and 0.19%

**Q.** What about the ID/g [7] of the same molecule?
**A.** 0.75%

**Q.** What about the ID/g [8] of the same molecule?
**A.** 0.29% and 0.23%

**Q.** And the ID/g [9]?
**A.** 1.94%

**Q.** What about the ID/g [10] of the same molecule?
**A.** 0.23%

**Q.** What about the ID/g [11] of the same molecule?
**A.** 3%

**Q.** What about the ID/g [12] of the same molecule?
**A.** 0.68% and 0.45%

**Q.** What about the ID/g [13] of the same molecule?
**A.** 0.18% and 0.17%

**Q.** And the ID/g [14]?
**A.** 0.3%

**Q.** And the ID/g [15]?
**A.** 2.88% and 1.74%

**Q.** And the ID/g [16]?
**A.** 0.17% and 0.19%

**Q.** What about the ID/g [17] of the same molecule?
**A.** 0.04%

**Q.** What about the ID/g [18] of the same molecule?
**A.** 0.78% and 0.85%

**Q.** And the ID/g [19]?
**A.** 0.38% and 0.26%

**Q.** And the ID/g [20]?
**A.** 0.61% and 0.69%

**Q.** And the ID/g [21]?
**A.** 0.16% and 0.22%

**Q.** And the ID/g [22]?
**A.** 0.34% and 0.33%

**Q.** What about the ID/g [23] of the same molecule?
**A.** 0.22% and 0.34%

**Q.** And the ID/g [24]?
**A.** 0.53% and 0.61%
